Measurements: ChEMBL document CHEMBL1132538, “Potential multifunctional inhibitors of HIV-1 reverse transcriptase. Novel [AZT]-[TSAO-T] and [d4T]-[TSAO-T] heterodimers modified in the linker and in the dideoxynucleoside region” (J Med Chem, 1999)

Columns and labels:
MT4 [1] = assay: Inhibition of HIV-1 induced cytopathicity against MT-4 cell; type: functional, cell-based; conditions: Homo sapiens
Summary of the method: (§1)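 HIV-1 or HIV-2 at ~100 CCID50 per mL infecting CEM (4 × 10^5 cells/mL) or MT-4 (3 × 10^5 cells/mL) cells, mixed 1:1 with compound dilutions in microtiter wells. After 4 days, giant cell formation (CEM) or virus-induced cytopathicity (MT-4) scored microscopically.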

MT4 [2] = assay: Cytostatic concentration against MT-4 cell; type: functional; conditions: Homo sapiens
CCRF-CEM [3] = assay: Inhibition of HIV-2 induced cytopathicity against CEM cell; type: functional, cell-based; conditions: Homo sapiens
Summary of the method: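 CEM cells at 4 × 10^5 per mL infected with HIV-2 at ∼100 CCID50 per mL of cell suspension, then mixed 1:1 with serial compound dilutions. Giant cell formation scored microscopically after 4 days.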

CCRF-CEM [4] = assay: Cytostatic concentration against CEM cell; type: functional; conditions: Homo sapiens
MT4 [5] = assay: Inhibition of HIV-2 induced cytopathicity against MT-4 cell; type: functional, cell-based; conditions: Homo sapiens; summary of the method: as §1
CCRF-CEM [6] = assay: Inhibition of HIV-1 induced cytopathicity against CEM cell; type: functional, cell-based; conditions: Homo sapiens; summary of the method: as §1
MT-4 (human) = assay: Cytostatic concentration against MT-4 cell
CEM (human) = assay: Inhibition of HIV-2 induced cytopathicity against CEM cell

Row | EC50 (CCRF-CEM [3]) | EC50 (CCRF-CEM [6]) | Structure (SMILES) | EC50 (MT4 [1]) | CC50 (MT4 [2]) | CC50 (CCRF-CEM [4]) | EC50 (MT4 [5]) | CC50 (MT-4 (human)) | EC50 (CEM (human))
1 | > 50 µM | 0.4 µM | COC(=O)C(C)NP(=O)(OC[C@H]1C=C[C@@H](n2cc(C)c(=O)n(CCCCCCn3c(=O)c(C)cn([C@@H]4O[C@H](CO[Si](C)(C)C(C)(C)C)[C@@]5(OS(=O)(=O)C=C5N)[C@H]4O[Si](C)(C)C(C)(C)C)c3=O)c2=O)O1)Oc1ccccc1 (stereo partly specified) | 0.57 µM | 37 µM | > 250 µM | > 50 µM | – | –
2 | > 50 µM | 0.18 µM | Cc1cn([C@@H]2C[C@@H](N=[N+]=[N-])[C@H](CO)O2)c(=O)n(CCOCCn2c(=O)c(C)cn([C@@H]3O[C@H](CO[Si](C)(C)C(C)(C)C)[C@@]4(OS(=O)(=O)C=C4N)[C@H]3O[Si](C)(C)C(C)(C)C)c2=O)c1=O | 0.31 µM | > 250 µM | > 250 µM | > 250 µM | – | –
3 | > 50 µM | 0.25 µM | COC(=O)C(C)NP(=O)(OC[C@@H]1O[C@H](n2cc(C)c(=O)n(CCCCCCn3c(=O)c(C)cn([C@@H]4O[C@H](CO[Si](C)(C)C(C)(C)C)[C@@]5(OS(=O)(=O)C=C5N)[C@H]4O[Si](C)(C)C(C)(C)C)c3=O)c2=O)C[C@H]1O)Oc1ccccc1 (stereo partly specified) | 0.93 µM | 25 µM | 104 µM | > 50 µM | – | –
4 | > 50 µM | 0.25 µM | COC(=O)C(C)NP(=O)(OC[C@@H]1O[C@H](n2cc(C)c(=O)n(CCCn3c(=O)c(C)cn([C@@H]4O[C@H](CO[Si](C)(C)C(C)(C)C)[C@@]5(OS(=O)(=O)C=C5N)[C@H]4O[Si](C)(C)C(C)(C)C)c3=O)c2=O)C[C@H]1O)Oc1ccccc1 (stereo partly specified) | 0.33 µM | 31 µM | > 250 µM | > 50 µM | – | –
5 | 15 µM | 0.17 µM | COC(=O)C(C)NP(=O)(OC[C@H]1C=C[C@@H](n2cc(C)c(=O)n(CCCn3c(=O)c(C)cn([C@@H]4O[C@H](CO[Si](C)(C)C(C)(C)C)[C@@]5(OS(=O)(=O)C=C5N)[C@H]4O[Si](C)(C)C(C)(C)C)c3=O)c2=O)O1)Oc1ccccc1 (stereo partly specified) | 0.18 µM | 28 µM | 123 µM | 26 µM | – | –
6 | > 250 µM | 0.65 µM | COC(=O)C(C)NP(=O)(OC[C@@H]1O[C@H](n2cc(C)c(=O)n(CCCn3c(=O)c(C)cn([C@@H]4O[C@H](CO[Si](C)(C)C(C)(C)C)[C@@]5(OS(=O)(=O)C=C5N)[C@H]4O[Si](C)(C)C(C)(C)C)c3=O)c2=O)C[C@H]1N=[N+]=[N-])Oc1ccccc1 (stereo partly specified) | 3.2 µM | > 250 µM | > 250 µM | > 250 µM | – | –
7 | > 250 µM | 1.7 µM | COC(=O)C(C)NP(=O)(OC[C@@H]1O[C@H](n2cc(C)c(=O)n(CCCCCCn3c(=O)c(C)cn([C@@H]4O[C@H](CO[Si](C)(C)C(C)(C)C)[C@@]5(OS(=O)(=O)C=C5N)[C@H]4O[Si](C)(C)C(C)(C)C)c3=O)c2=O)C[C@H]1N=[N+]=[N-])Oc1ccccc1 (stereo partly specified) | – | > 250 µM | > 250 µM | > 250 µM | – | –
8 | – | 0.09 µM | Cc1cn([C@@H]2O[C@H](CO[Si](C)(C)C(C)(C)C)[C@@]3(OS(=O)(=O)C=C3N)[C@H]2O[Si](C)(C)C(C)(C)C)c(=O)n(CCCn2c(=O)c(C)cn([C@H]3C[C@H](N=[N+]=[N-])[C@@H](CO)O3)c2=O)c1=O | 0.38 µM | > 100 µM | > 100 µM | – | – | –

The remaining lines, values behind:

Row | Structure (SMILES) | EC50 (CCRF-CEM [3]) | EC50 (CCRF-CEM [6]) | EC50 (MT4 [1]) | CC50 (MT4 [2]) | CC50 (CCRF-CEM [4]) | EC50 (MT4 [5]) | CC50 (MT-4 (human)) | EC50 (CEM (human))
9 | COC(=O)C(C)NP(=O)(OCC1OC(n2cc(C)c(=O)n(CCCCCCBr)c2=O)CC1N=[N+]=[N-])Oc1ccccc1 (stereo unspecified) | > 10 µM | > 10 µM | > 10 µM | 22 µM | 22 µM | > 10 µM | – | –
10 | Cc1cn([C@@H]2O[C@H](CO[Si](C)(C)C(C)(C)C)C3(OS(=O)(=O)C=C3N)[C@H]2O[Si](C)(C)C(C)(C)C)c(=O)[nH]c1=O (stereo partly specified) | – | 0.05 µM | – | – | – | > 6 µM | 12 µM | > 6 µM
11 | Cc1cn([C@@H]2O[C@H](CO[Si](C)(C)C(C)(C)C)[C@@]3(OS(=O)(=O)C=C3N)[C@H]2O[Si](C)(C)C(C)(C)C)c(=O)n(CC#Cc2cn([C@@H]3C[C@@H](N=[N+]=[N-])[C@H](CO)O3)c(=O)[nH]c2=O)c1=O | – | 0.2 µM | 0.33 µM | 31 µM | > 250 µM | > 10 µM | – | –
12 | Cc1cn([C@@H]2CC(N=[N+]=[N-])[C@H](CO)O2)c(=O)n(CC#CCn2c(=O)c(C)cn([C@@H]3O[C@H](CO[Si](C)(C)C(C)(C)C)[C@@]4(OS(=O)(=O)C=C4N)[C@H]3O[Si](C)(C)C(C)(C)C)c2=O)c1=O (stereo partly specified) | > 50 µM | 0.23 µM | 1 µM | 106 µM | > 250 µM | > 250 µM | – | –
13 | Cc1cn([C@@H]2C[C@@H](N=[N+]=[N-])[C@H](CO)O2)c(=O)n(C/C=C/Cn2c(=O)c(C)cn([C@@H]3O[C@H](CO[Si](C)(C)C(C)(C)C)[C@@]4(OS(=O)(=O)C=C4N)[C@H]3O[Si](C)(C)C(C)(C)C)c2=O)c1=O | 57 µM | 0.34 µM | 0.7 µM | > 250 µM | > 250 µM | > 250 µM | – | –
14 | Cc1cn([C@@H]2O[C@H](CO[Si](C)(C)C(C)(C)C)[C@@]3(OS(=O)(=O)C=C3N)[C@H]2O[Si](C)(C)C(C)(C)C)c(=O)n(CC#Cc2cn([C@@H]3C=C[C@H](CO)O3)c(=O)[nH]c2=O)c1=O | > 10 µM | 0.11 µM | 0.18 µM | 8 µM | 21 µM | > 10 µM | – | –
15 | Cc1cn([C@@H]2O[C@H](CO[Si](C)(C)C(C)(C)C)[C@@]3(OS(=O)(=O)C=C3N)[C@H]2O[Si](C)(C)C(C)(C)C)c(=O)n(CC#CC#CCn2c(=O)c(C)cn([C@H]3O[C@@H](CO[Si](C)(C)C(C)(C)C)[C@]4(OS(=O)(=O)C=C4N)[C@@H]3O[Si](C)(C)C(C)(C)C)c2=O)c1=O | > 250 µM | > 50 µM | > 50 µM | 65 µM | > 250 µM | > 250 µM | – | –
16 | Cc1cn([C@@H]2O[C@H](CO[Si](C)(C)C(C)(C)C)[C@@]3(OS(=O)(=O)C=C3N)[C@H]2O[Si](C)(C)C(C)(C)C)c(=O)n(CC#Cc2cn([C@@H]3C[C@@H](O)[C@H](CO)O3)c(=O)[nH]c2=O)c1=O | > 10 µM | 0.55 µM | 0.44 µM | 15 µM | 21 µM | > 10 µM | – | –
17 | COC(=O)C(C)NP(=O)(OCC1OC(n2cc(C)c(=O)n(CCCBr)c2=O)CC1N=[N+]=[N-])Oc1ccccc1 (stereo unspecified) | > 50 µM | > 50 µM | > 50 µM | 44 µM | 41 µM | > 50 µM | – | –
